Laboratory results: publication PMC4678411 (Journal of Medicinal Chemistry, 2015)
Values after ≈ are worked out from the molar mass of the structure shown.

How the values were obtained:
[1] = clinical trials, patients; cited from earlier work
[2] = test system: HT-29 human colon adenocarcinoma cell line; assay: Efficacy study in a mouse model of human colon adenocarcinoma; type: in vivo, female athymic nude mice; conditions: for test-article related deaths: 0.9 mg/kg IP, ten mice
In short: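 Female athymic nude mice aged 7–9 weeks, acclimated ≥7 days. Implanted s.c. in the right flank with 1.74 × 10^6 mycoplasma-negative HT-29 cells in 50% Matrigel/medium. Randomized at mean 110 mm3, 10 per group. Dosed IP in USP saline (0.2 mL) by group-mean body weight, daily or intermittently, for 28 days. Caliper volume (L × W²/2) measured ≥twice weekly, plus necropsy tumor weight, survival, body weight and clinical signs.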

[3] = Aqueous solubility determination; type: physicochemical; conditions: pH 7.4
In short: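 About 5 mg excess solid in Tris buffer pH 7.4, in triplicate. Sonicated, vortexed, then shaken at 100 shakes/min at 25 °C for 24 h. Solid removed by centrifugation and filtration; filtrate diluted. Quantified by HPLC on a C18 column with photodiode-array detection, using an acetonitrile (10–70%)/10 mM sodium phosphate pH 7 gradient over 20 min.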

[4] = test system: A2780 human ovarian cancer cell line; assay: Efficacy study in a mouse model of human ovarian cancer; type: in vivo, female athymic nude mice
In short: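 A2780 cells (RPMI 1640/10% FBS, mycoplasma-negative) implanted s.c. at 2.5 × 10^6 in 50% Matrigel into female athymic nude mice aged 7–9 weeks. Randomized at mean 188 mm3, 10 per group. Daily IP or oral-gavage doses of 0.1–1.2 mg/kg in USP saline for 30 days. Controls were vehicle and carboplatin 60 mg/kg twice weekly. Tumor volume (L × W²/2), survival and clinical signs tracked.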

[5] = Chemical hydrolysis stability study at 40-70 °C with Arrhenius extrapolation; type: physicochemical; conditions: for extrapolated pseudo-first-order rate constant (kobsd) for hydrolysis: extrapolated from Arrhenius plot; for pseudo-first-order rate constant (kobsd) of hydrolysis: pH 7.4; for half-life: pH 7.4, calculated half-life (t1/2) of hydrolysis
In short: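 Test compound dissolved in Sodium Chloride Injection USP at 20.0 mg/100 mL ("high") or 3.00 mg/100 mL ("low"). Flame-sealed in sterilized ampules and held at 70, 60, 50 or 40 °C, sampled at intervals over hours (70, 60 °C) or days (50, 40 °C). Analysed by HPLC. Ea came from an Arrhenius plot, which was extrapolated to give kobsd, t1/2 and t90 at 25 and 4 °C.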

[6] = test system: alkaline phosphatase from bovine intestinal mucosa; conditions: no enzyme; cited from earlier work

## CC(C)[C@]12O[C@H]1[C@@H]1O[C@]13[C@]1(O[C@H]1C[C@H]1C4=C(CC[C@@]13C)C(=O)OC4)[C@@H]2OC(=O)CCC(=O)O [omtriptolide, triptolide succinate]
[1]
  cleavage of the prodrug moiety: slow and incomplete

## CC(C)[C@]12O[C@H]1[C@@H]1O[C@]13[C@]1(O[C@H]1C[C@H]1C4=C(CC[C@@]13C)C(=O)OC4)[C@@H]2OCOP(=O)([O-])[O-].[Na+].[Na+] [Compound 4, Sodium (((5bS,6aS,7aR,8R,8aS,9aS,9bS,10aS,10bS)-8a-Isopropyl-10b-methyl-3-oxo-1,2,3,5,5b,6,6a,8,8a,9a,9b,10b-dodecahydrotris(oxireno)[2′,3′:4b,5;2″,3″:6,7;2‴,3‴:8a,9]phenanthro[1,2-c]furan-8-yl)oxy)methyl Phosphate]
[2]; 0.9 mg/kg IP daily for 2 weeks followed by 3×/week
  mice that survived until the end of the study: 9/10
[2]; 0.9 mg/kg IP daily for 4 weeks
  mice that survived until the end of the study: 7/10
[2]; 0.9 mg/kg IP daily for 4 weeks or daily for 2 weeks followed by 3×/week
  tumor status of all mice surviving until the end of the study: tumor free
[2]; 0.9 mg/kg IP less frequently than daily or with a break from daily dosing
  effect on xenograft tumors, intermittent regimens: effective
[2]; QD for 2 weeks group
  test-article related deaths: 1
[2]; QD for 2 weeks then 3×/week group
  test-article related deaths: 1
[2]; QD for 4 weeks group
  test-article related deaths: 3
[2]; IP, 0.1-0.9 mg/kg, all regimens
  tolerability: generally well tolerated
[2]; administered daily IP, dose levels from 0.3 to 0.9 mg/kg, 28 days
  effect on xenograft tumors: effective in reducing or eliminating xenograft tumors
[3]
  solubility enhancement by prodrug formation versus triptolide: 3600 times
[4]; intraperitoneal injection, daily doses of 0.6 or 0.9 mg/kg (data not shown)
  efficacy and tolerability: effective and well tolerated
[4]; oral gavage, daily doses of 0.6 or 0.9 mg/kg, slightly higher rates of morbidity and mortality
  efficacy: effective
[5]; 4 °C
  extrapolated pseudo-first-order rate constant (kobsd) for hydrolysis: 6.5 × 10^–6 h^–1
  half-life: 4460 days
[5]; 25 °C
  extrapolated pseudo-first-order rate constant (kobsd) for hydrolysis: 8.6 × 10^–5 h^–1
  half-life: 336 days
[5]; 40 °C
  pseudo-first-order rate constant (kobsd) of hydrolysis: 0.000494 h^–1
[5]; 50 °C
  pseudo-first-order rate constant (kobsd) of hydrolysis: 0.001052 h^–1
[5]; 60 °C
  pseudo-first-order rate constant (kobsd) of hydrolysis: 0.002482 h^–1
[5]; 70 °C
  pseudo-first-order rate constant (kobsd) of hydrolysis: 0.008659 h^–1
[5]; from Arrhenius plot, pH 7.4, 40-70 °C
  activation energy (Ea) of hydrolysis: 15.2 kcal/mol
[6]
  stability in a similar assay in the absence of alkaline phosphatase: stable for 1 h

## CC(C)[C@]12O[C@H]1[C@@H]1O[C@]13[C@]1(O[C@H]1C[C@H]1C4=C(CC[C@@]13C)C(=O)OC4)[C@@H]2O [triptolide, Triptolide, reference compound]
[3]; Tris buffer
  solubility at 24 h: 17 µg/mL (≈ 47.2 µM)
